Results collected from several papers.
Cell line: HepG2
Observed: cell growth or viability

For `Cc1nc2ccc(CN(C)c3ccc(C(=O)N[C@@H](CCC(=O)O)C(=O)O)s3)cc2c(=O)[nH]1`, the IC50 was 1.34 µM (MTT; 48 h).
With `CC(=NNC(=O)c1cccnc1)c1ccc(Nc2nnc(-c3ccc(Cl)cc3)c3ccccc23)cc1` the viability was 49.9% (MTT; 0.625 µM, 24 h).
For `CC(=O)c1nn(-c2ccccc2Cl)/c(=N/N=C(\C)c2ccc(NC(=O)c3ccccc3)cc2)s1`, the viability was 6.09% (MTT; 2.5 µM).
For `Cc1ccc(-c2cc(-c3c(Cl)cccc3Cl)c3c(=O)[nH]c(=O)[nH]c3n2)cc1`, the IC50 was 42.7 µM (MTT; 48 h).
`CN(C)c1cc(NC(=O)c2ccccn2)c(O)c2c1C[C@H]1C[C@H]3[C@H](N(C)C)C(O)=C(C(N)=O)C(=O)[C@@]3(O)C(O)=C1C2=O` has an IC50 of 187 µg/mL (ATP luminescence; 72 h).
The IC50 of `Cc1ccc(-c2cc(-c3ccc(Cl)cc3)c3c(=O)n(C)c(=O)n(C)c3n2)cc1` is reported as 7.42 µM (MTT; 48 h).
The cell death of `O=C(C=Cc1ccccc1)Nc1ccc(Oc2nnc(-c3ccc(Cl)cc3)c3ccccc23)cc1` is reported as 62.6% (MTT; 1.25 µM).
With `CN(C)c1cc(NC(=O)Cc2cscn2)c(O)c2c1C[C@H]1C[C@H]3[C@H](N(C)C)C(O)=C(C(N)=O)C(=O)[C@@]3(O)C(O)=C1C2=O` the IC50 was 75.8 µg/mL (ATP luminescence; 72 h).
The viability of `CC(=O)Nc1ccc(/C(C)=N/N=c2\sc(C(C)=O)nn2-c2ccc(C)cc2)cc1` is reported as 99.8% (MTT; 1.25 µM).
`COc1ccc(-c2cc(-c3ccc(OC)cc3)c3c(=O)n(C)c(=O)n(C)c3n2)cc1` has an IC50 of 17.3 µM (MTT; 48 h).
For `CCOC(=O)c1nn(-c2cccc(Cl)c2)/c(=N/N=C(\C)c2ccc(NC(=O)c3ccccc3)cc2)s1`, the viability was 3.54% (MTT; 0.312 µM).
`O=C(Nc1ccccc1)Nc1ccc(Oc2nnc(-c3ccc(Cl)cc3)c3ccccc23)cc1` has a cell death of 94.9% (MTT; 5 µM).
The viability of `CC(=O)c1nn(-c2ccc(C)cc2)/c(=N/N=C(\C)c2ccc(NC(=O)c3ccccc3)cc2)s1` is reported as 28.5% (MTT; 0.156 µM).
`CC(=O)Nc1ccc(Oc2nnc(-c3ccc(Cl)cc3)c3ccccc23)cc1` has a cell death of 93.5% (MTT; 2.5 µM).
`COc1ccc(-c2cc(-c3ccc(C)cc3)nc3c2c(=O)n(C)c(=O)n3C)cc1OC` gave an IC50 of 32.5 µM (MTT; 48 h).
The viability of `CC(=NNC(=S)Nc1ccccc1)c1ccc(Nc2nnc(-c3ccc(Cl)cc3)c3ccccc23)cc1` is reported as 79.5% (MTT; 0.625 µM, 24 h).
`CC(=NNC(=O)COc1ccc2c(C)c(Cc3ccccc3)c(=O)oc2c1C)c1ccc(Br)cc1` gave a viability of 44.2% (MTT; 25 µg/mL).
With `CC(=NNC(=O)c1ccccc1O)c1ccc(Nc2nnc(-c3ccc(Cl)cc3)c3ccccc23)cc1` the viability was 87.2% (MTT; 1.25 µM, 24 h).
With `C/C(=N\N=C1/NC(=O)/C(=C\c2ccc(F)cc2)S1)c1ccccn1` the inhibition was 57.6% (SRB; 100 µg/mL, 48 h).
`CC(=NNC(=O)c1ccncc1)c1ccc(Nc2nnc(-c3ccc(Cl)cc3)c3ccccc23)cc1` gave a viability of 3.92% (MTT; 2.5 µM, 24 h).
With `CCOC(=O)c1nn(-c2cccc(Cl)c2)/c(=N/N=C(\C)c2ccc(NC(=O)c3ccc(Cl)cc3)cc2)s1` the viability was 2.86% (MTT; 0.625 µM).
